ChEMBL document CHEMBL4715843, “NO-releasing STAT3 inhibitors suppress BRAF-mutant melanoma growth” (Eur J Med Chem, 2020)
pIC50: −log10 of the molar value. The source made the active and inactive calls. The rule behind the calls is not given here.

What was measured:
MOLT-4 = assay: Anticancer activity against human MOLT-4 cells assessed as cell growth inhibition at 10 uM measured after 48 hrs by SRB assay relative to control; format: functional; conditions: read-out: GI
Summary of the method: (§1)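 NCI 60-cell-line screen. Cells in RPMI with 5% FBS were plated at 5,000–40,000 cells/well by doubling time and preincubated 24 h at 37 °C. Compound was added at a single 10 µM for 48 h, then cells were fixed with cold TCA (10% final) and stained with 0.4% SRB. Absorbance at 515 nm gave percent growth versus untreated control and time-zero cells.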

LOX IMVI = assay: Anticancer activity against human LOX IMVI cells assessed as cell growth inhibition at 10 uM measured after 48 hrs by SRB assay relative to control; format: functional; conditions: read-out: GI; summary of the method: as §1
HFF = assay: Cytotoxicity against HFF assessed as inhibition of cell proliferation by MTS assay; format: cell-based, Homo sapiens; conditions: Homo sapiens, HFF; read-out: IC50
MCF-10A = assay: Cytotoxicity against human MCF-10A cells assessed as inhibition of cell proliferation by MTS assay; format: cell-based; conditions: Homo sapiens, MCF-10A; read-out: IC50
[1] = Drug metabolism in pH 7.4 phosphate buffer assessed as nitric oxide release at 100 uM measured after 2 hrs by Griess reagent based colorimetric method
Summary of the method: (§2)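 Compound at 100 µM was held at room temperature in pH 7.4 phosphate buffer with 5 mM DTT and 2% DMSO for 2 or 48 h. Griess reagent was added, and after 30 min absorbance was read at 548 nm. NO release (mol NO/mol compound) was derived from a sodium nitrite calibration curve.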

[2] = Drug metabolism in pH 7.4 phosphate buffer assessed as nitric oxide release at 100 uM measured after 48 hrs by Griess reagent based colorimetric method; summary of the method: as §2
[3] = biological target: Mitogen-activated protein kinase; ERK1/ERK2 (Homo sapiens) (UniProt P27361+P28482); assay: Inhibition of ERK1/2 phosphorylation in human A-375 cells at 5 to 50 uM after 12 hrs by Western blotting analysis; format: cell-based; conditions: dose 5-50 µM
[4] = biological target: Signal transducer and activator of transcription 1-alpha/beta (Homo sapiens) (UniProt P42224); assay: Inhibition of STAT1 phosphorylation at Y701 residues in human A-375 cells at 50 uM after 20 hrs by Western blotting analysis; format: cell-based
Summary of the method: (§3)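 A375 cells exposed to a dose range of inhibitor for 20 h (overnight), up to 50 µM; lysates immunoblotted for phospho-STAT1 Y701, phospho-STAT5 Y694 and phospho-STAT6 Y641, with actin and/or vinculin as loading controls.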

[5] = biological target: Signal transducer and activator of transcription 6 (Homo sapiens) (UniProt P42226); assay: Inhibition of STAT6 phosphorylation at Y641 residues in human A-375 cells at 50 uM after 20 hrs by Western blotting analysis; format: cell-based; summary of the method: as §3
[6] = Antiproliferative activity against human SB-590885-sensitive 451Lu cells assessed as reduction in cell viability measured after 48 hrs by MTS assay; format: functional
Summary of the method: (§4)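 Melanoma lines were grown in RPMI-1640 with Glutamax at 37 °C and 5% CO2. The resistant 451 Lu-R and MEL 1617-R sublines were maintained with 1 µM PLX4720. Cells were incubated with vehicle or inhibitor over a dose range, and viability was read by MTS assay in triplicate.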

A-375 [7] = assay: Cell cycle arrest in human A-375 cells assessed as accumulation at S-phase at 10 uM measured after 24 hrs by […] (reference value: 33.6 to 33.7%); format: functional
A-375 [8] = assay: Cell cycle arrest in human A-375 cells assessed as accumulation at G2-phase at 10 uM measured after 24 hrs by […] (reference value: 9.14 to 10.5%); format: functional
A-375 [9] = assay: Cell cycle arrest in human A-375 cells assessed as accumulation at G1-phase at 25 uM measured after 24 hrs by […] (reference value: 55.5 to 56.2%); format: functional
A-375 [10] = assay: Cell cycle arrest in human A-375 cells assessed as accumulation at G2-phase at 25 uM measured after 24 hrs by […] (reference value: 9.14 to 10.5%); format: functional
A-375 [11] = assay: Down regulation of cyclin D1 expression in human A-375 cells measured after 24 hrs by Western blot analysis; format: functional, cell-based; conditions: dose 5-50 µM
Summary of the method: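 A375 cells were treated for one night with a dose range of inhibitor, lysed, and Cyclin D1 was detected by western blot.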

[12] = biological target: T1, Signal transducer and activator of transcription 3 (Homo sapiens, UniProt P40763); assay: Inhibition of STAT3 phosphorylation at S727 residue in human SB-590885-resistant 451Lu cells measured after 12 hrs by Western blot analysis; conditions: dose 10-25 µM
Summary of the method: (§5)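 451 Lu and MEL 1617 pairs, sensitive and resistant; resistant lines maintained in RPMI with 1 µM PLX4720. Treated with 10 and 25 µM for 12 h versus DMSO. Lysates (60 µg protein, 10% SDS-PAGE) immunoblotted for Ser727- and Tyr705-phospho-STAT3, total STAT3, total PAX3, with actin.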

[13] = biological target: T1, Signal transducer and activator of transcription 3; assay: Inhibition of STAT3 phosphorylation at Y705 residue in human SB-590885-sensitive 451Lu cells measured after 12 hrs by Western blot analysis; conditions: dose 10-25 µM; summary of the method: as §5
[14] = biological target: T1, Signal transducer and activator of transcription 3; assay: Inhibition of STAT3 phosphorylation at S727 residue in human SB-590885-sensitive 451Lu cells measured after 12 hrs by Western blot analysis; conditions: dose 10-25 µM; summary of the method: as §5
[15] = biological target: T1, Signal transducer and activator of transcription 3; assay: Inhibition of STAT3 phosphorylation at S727 residue in human SB-590885-resistant MEL1617 cells at 10 to 25 uM measured after 12 hrs by Western blot analysis; format: cell-based; conditions: dose 10-25 µM; summary of the method: as §5
[16] = biological target: T1, Signal transducer and activator of transcription 3; assay: Inhibition of STAT3 phosphorylation at S727 residue in human SB-590885-sensitive MEL1617 cells at 10 to 25 uM measured after 12 hrs by Western blot analysis; format: cell-based; conditions: dose 10-25 µM; summary of the method: as §5
[17] = biological target: T1, Signal transducer and activator of transcription 3; assay: Inhibition of STAT3 in human SB-590885-sensitive MEL1617 cells assessed as reduction in PAX3 expression at 10 to 25 uM measured after 12 hrs by Western blot analysis; format: cell-based; conditions: dose 10-25 µM; summary of the method: as §5
[18] = biological target: T1, Signal transducer and activator of transcription 3; assay: Inhibition of STAT3 in human SB-590885-resistant 451Lu cells assessed as reduction in STAT3 transcriptional activity measured after 12 hrs by Dual-luciferase reporter gene assay
Summary of the method: (§6)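 Cells co-transfected with inducible STAT3-responsive firefly luciferase and constitutive Renilla luciferase constructs (40:1) using Lipofectamine 3000. After 48 h, dose series in DMSO vehicle applied for 12 h, followed by dual-luciferase readout. Firefly signal normalized to Renilla and compared with untreated cells. Run in triplicate; IC50 taken from dose–response curves.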

[19] = biological target: T1, Signal transducer and activator of transcription 3; assay: Inhibition of STAT3 in human SB-590885-sensitive MEL1617 cells assessed as reduction in STAT3 transcriptional activity measured after 12 hrs by Dual-luciferase reporter gene assay; format: cell-based; summary of the method: as §6
[20] = Antiproliferative activity against human SB-590885-sensitive MEL1617 cells assessed as reduction in cell viability measured after 48 hrs by MTS assay; format: functional, cell-based; conditions: MEL1617, 48 h; summary of the method: as §4
[21] = Antiproliferative activity against human SB-590885-resistant MEL1617 cells assessed as reduction in cell viability measured after 48 hrs by MTS assay; format: functional, cell-based; conditions: Homo sapiens, MEL1617, 48 h; read-out: IC50; summary of the method: as §4

T1 sequence (P40763 whole entry): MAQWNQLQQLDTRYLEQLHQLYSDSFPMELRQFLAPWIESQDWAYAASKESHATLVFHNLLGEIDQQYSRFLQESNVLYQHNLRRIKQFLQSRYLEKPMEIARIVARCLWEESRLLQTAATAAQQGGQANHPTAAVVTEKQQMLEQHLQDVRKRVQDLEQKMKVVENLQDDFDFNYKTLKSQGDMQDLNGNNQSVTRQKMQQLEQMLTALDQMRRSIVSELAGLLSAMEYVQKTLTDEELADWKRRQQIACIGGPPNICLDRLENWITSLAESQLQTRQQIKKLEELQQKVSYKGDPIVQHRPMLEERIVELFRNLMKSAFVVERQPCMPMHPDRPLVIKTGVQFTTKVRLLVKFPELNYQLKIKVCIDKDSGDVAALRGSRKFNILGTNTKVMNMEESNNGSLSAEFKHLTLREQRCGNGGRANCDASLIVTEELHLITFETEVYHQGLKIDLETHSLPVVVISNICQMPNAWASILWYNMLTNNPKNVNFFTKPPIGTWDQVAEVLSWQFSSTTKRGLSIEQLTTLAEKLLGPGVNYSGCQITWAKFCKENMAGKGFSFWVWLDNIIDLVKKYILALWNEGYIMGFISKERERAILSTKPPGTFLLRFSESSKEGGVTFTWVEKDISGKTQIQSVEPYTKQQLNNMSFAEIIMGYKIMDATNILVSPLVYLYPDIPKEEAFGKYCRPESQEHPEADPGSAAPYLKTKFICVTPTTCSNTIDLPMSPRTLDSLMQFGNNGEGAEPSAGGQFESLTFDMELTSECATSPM
Sequence of Signal transducer and activator of transcription 1-alpha/beta (Homo sapiens) (P42224 whole entry): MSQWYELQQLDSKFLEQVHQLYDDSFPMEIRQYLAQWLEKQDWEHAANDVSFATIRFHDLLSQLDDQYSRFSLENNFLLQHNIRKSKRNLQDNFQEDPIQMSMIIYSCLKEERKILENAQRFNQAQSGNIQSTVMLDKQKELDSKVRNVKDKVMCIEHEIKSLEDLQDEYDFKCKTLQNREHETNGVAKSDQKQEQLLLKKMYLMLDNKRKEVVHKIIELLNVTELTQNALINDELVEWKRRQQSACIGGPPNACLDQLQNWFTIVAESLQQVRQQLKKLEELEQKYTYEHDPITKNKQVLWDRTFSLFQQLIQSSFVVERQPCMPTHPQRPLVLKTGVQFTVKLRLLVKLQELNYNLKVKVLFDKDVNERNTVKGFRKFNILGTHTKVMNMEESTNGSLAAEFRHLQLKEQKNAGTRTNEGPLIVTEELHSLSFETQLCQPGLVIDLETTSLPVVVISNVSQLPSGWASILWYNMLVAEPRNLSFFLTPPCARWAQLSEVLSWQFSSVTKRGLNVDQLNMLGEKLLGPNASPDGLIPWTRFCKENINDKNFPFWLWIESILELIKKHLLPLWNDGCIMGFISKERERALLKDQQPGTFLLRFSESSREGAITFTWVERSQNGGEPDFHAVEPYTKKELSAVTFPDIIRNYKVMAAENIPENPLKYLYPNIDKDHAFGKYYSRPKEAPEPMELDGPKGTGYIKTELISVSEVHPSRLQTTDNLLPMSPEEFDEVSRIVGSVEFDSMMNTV
Sequence of Signal transducer and activator of transcription 6 (Homo sapiens) (P42226 whole entry): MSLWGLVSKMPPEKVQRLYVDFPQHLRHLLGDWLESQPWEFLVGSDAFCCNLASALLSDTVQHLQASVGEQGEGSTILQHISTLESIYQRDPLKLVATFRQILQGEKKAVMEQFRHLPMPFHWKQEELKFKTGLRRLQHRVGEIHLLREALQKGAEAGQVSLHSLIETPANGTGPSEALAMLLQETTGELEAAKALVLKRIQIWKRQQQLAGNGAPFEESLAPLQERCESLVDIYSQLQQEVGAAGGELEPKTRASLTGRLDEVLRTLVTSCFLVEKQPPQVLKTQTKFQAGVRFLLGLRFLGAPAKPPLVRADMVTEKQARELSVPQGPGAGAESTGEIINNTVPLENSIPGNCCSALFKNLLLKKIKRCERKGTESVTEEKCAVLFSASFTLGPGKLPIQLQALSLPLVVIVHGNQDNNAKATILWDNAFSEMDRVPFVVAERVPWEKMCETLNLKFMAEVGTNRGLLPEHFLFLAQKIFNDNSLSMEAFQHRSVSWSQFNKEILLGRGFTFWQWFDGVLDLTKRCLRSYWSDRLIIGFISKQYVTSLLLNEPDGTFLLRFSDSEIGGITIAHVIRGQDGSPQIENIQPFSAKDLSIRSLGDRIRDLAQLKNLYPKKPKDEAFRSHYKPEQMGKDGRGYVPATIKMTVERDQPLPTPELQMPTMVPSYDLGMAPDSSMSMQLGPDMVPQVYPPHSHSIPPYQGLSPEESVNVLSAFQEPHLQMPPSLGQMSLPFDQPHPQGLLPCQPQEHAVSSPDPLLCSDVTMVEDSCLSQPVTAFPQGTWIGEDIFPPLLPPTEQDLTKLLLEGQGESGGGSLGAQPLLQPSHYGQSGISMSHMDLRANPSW
Sequence of Mitogen-activated protein kinase; ERK1/ERK2 (Homo sapiens) (P27361 whole entry, looked up): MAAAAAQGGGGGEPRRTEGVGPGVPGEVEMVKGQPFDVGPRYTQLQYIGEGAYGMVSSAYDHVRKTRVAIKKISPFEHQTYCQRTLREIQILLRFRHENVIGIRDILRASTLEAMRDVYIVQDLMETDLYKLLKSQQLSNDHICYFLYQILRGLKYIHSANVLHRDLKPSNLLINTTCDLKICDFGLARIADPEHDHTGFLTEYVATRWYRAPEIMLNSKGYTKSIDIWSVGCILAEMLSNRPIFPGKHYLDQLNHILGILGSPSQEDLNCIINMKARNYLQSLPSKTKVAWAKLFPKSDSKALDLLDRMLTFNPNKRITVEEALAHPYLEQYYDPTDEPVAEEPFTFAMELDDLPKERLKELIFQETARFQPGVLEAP
Sequence of Mitogen-activated protein kinase; ERK1/ERK2 (Homo sapiens) (P28482 whole entry, looked up): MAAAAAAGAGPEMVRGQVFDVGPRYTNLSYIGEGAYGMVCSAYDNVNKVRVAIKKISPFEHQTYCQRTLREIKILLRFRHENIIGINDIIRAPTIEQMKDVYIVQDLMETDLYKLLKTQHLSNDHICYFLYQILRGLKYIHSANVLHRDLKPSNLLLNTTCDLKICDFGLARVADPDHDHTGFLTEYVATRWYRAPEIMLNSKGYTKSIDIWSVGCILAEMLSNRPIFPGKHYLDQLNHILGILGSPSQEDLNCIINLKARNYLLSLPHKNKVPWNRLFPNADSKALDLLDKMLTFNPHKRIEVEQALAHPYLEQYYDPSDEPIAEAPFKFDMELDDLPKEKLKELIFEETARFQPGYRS

Row | inhibition [3] | inhibition [4] | inhibition [5] | inhibition [12] | inhibition [13] | inhibition [14] | inhibition [15] | inhibition [16] | Structure (SMILES) | inhibition of growth at 10 µM (MOLT-4) | inhibition of growth at 10 µM (LOX IMVI) | pIC50 (HFF) | pIC50 (MCF-10A) | Drug metabolism [1] | Drug metabolism [2] | pIC50 [6] | Activity (A-375 [7]) | Activity (A-375 [8]) | Activity (A-375 [9]) | Activity (A-375 [10]) | Activity (A-375 [11]) | further results
1 | inactive | inactive | inactive | Dose-dependent effect | Dose-dependent effect | Dose-dependent effect | Active | Active | C=CCn1c(SCC(=O)Nc2ccc(/C(C)=N\O)cc2)nnc1-c1cc(-c2ccc(Cl)cc2)nc2ccccc12 | 100% | 100% | 3.70 | 4.03 | 15% | 30% | 4.95 | 24.9% | 14.9% | 61.1% | 15.7% | Dose-dependent effect | inhibition [17]: Active; pIC50 [18]: 4.77; pIC50 [19]: 4.67; pIC50 [20]: 4.34; pIC50 [21]: 4.27
2 | inactive | inactive | inactive | Dose-dependent effect | Dose-dependent effect | Dose-dependent effect | Active | Active | C=CCn1c(SCC(=O)Nc2ccc(/C(C)=N\O)cc2)nnc1-c1cc(-c2ccccc2)nc2ccccc12 | 76% | 76% | 4.26 | 4.00 | 15% | 30% | 5.75 | 18.8% | 14.9% | 75.4% | 11.2% | Dose-dependent effect | inhibition [17]: Active; pIC50 [18]: 5.33; pIC50 [19]: 4.99; pIC50 [20]: 5.08; pIC50 [21]: 4.97
